Test [1] addresses Ephrin type-A receptor 2 (Homo sapiens) (UniProt P29317). Put plainly: Binding affinity to human EPHA2 at 500 nM by cell-based competition binding assay relative to control in presence of DTT. An outline of the steps:
(§1)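 Commercial (Ambit) competitive kinase-binding panel of 90 kinases measured the binding profile. Run under reducing conditions of 7.5 mM DTT. Binding is expressed relative to control.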

Test [2] has as its target Tyrosine-protein kinase receptor UFO (Homo sapiens) (UniProt P30530). Nature of the test: Binding affinity to human AXL at 500 nM by cell-based competition binding assay relative to control in presence of DTT. A digest of the protocol:
(§2)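 Kinase binding profiling ran on a commercial (Ambit) competitive binding screen against a panel of 90 kinases. The screen used reducing conditions with 7.5 mM DTT. To withstand the DTT, the bivalent ligand was tested as its amide isostere, with the disulfide replaced. A staurosporine derivative carrying a 3 β-alanine linker was run as the reference compound.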

Test [3] has as its target Vascular endothelial growth factor receptor 2 (Homo sapiens) (UniProt P35968). Nature of the test: Binding affinity to human VEGFR2 at 500 nM by cell-based competition binding assay relative to control in presence of DTT.
In test [4] the target is Mitogen-activated protein kinase 11 (Homo sapiens) (UniProt Q15759). Nature of the test: Binding affinity to human p38beta at 500 nM by cell-based competition binding assay relative to control in presence of DTT.
In test [5] the target is Epidermal growth factor receptor (Homo sapiens) (UniProt P00533). Put plainly: Binding affinity to human EGFR at 200 nM by cell-based competition binding assay relative to control in presence of DTT. An outline of the steps: as §1
The target of test [6] is MAP/microtubule affinity-regulating kinase 3 (Homo sapiens) (UniProt P27448). Nature of the test: Binding affinity to human MARK3 at 200 nM by cell-based competition binding assay relative to control in presence of DTT. An outline of the steps:
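Competition binding screen (Ambit) across a panel of 90 kinases, scoring test ligand displacement of each kinase's binding relative to control. The screen ran under reducing conditions with 7.5 mM DTT.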

Test [7] deals with Tyrosine-protein kinase ABL1 (Homo sapiens), P00519 [T315I]. Put plainly: Binding affinity to human ABL1 T315I mutant at 200 nM by cell-based competition binding assay relative to control in presence of DTT. An outline of the steps:
as §2

Test [8] has as its target Receptor tyrosine-protein kinase erbB-4 (Homo sapiens) (UniProt Q15303). Nature of the test: Binding affinity to human ERBB4 at 200 nM by cell-based competition binding assay relative to control in presence of DTT. An outline of the steps: as §1
The target in test [9] is Serine/threonine-protein kinase PAK 2 (Homo sapiens) (UniProt Q13177). Put plainly: Binding affinity to human PAK2 at 200 nM by cell-based competition binding assay relative to control in presence of DTT.
The target of test [10] is Dual specificity mitogen-activated protein kinase kinase 1 (Homo sapiens) (UniProt Q02750). Nature of the test: Binding affinity to human MEK1 at 200 nM by cell-based competition binding assay relative to control in presence of DTT. An outline of the steps:
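Kinase binding profile from a commercial panel of 90 kinases, run as a competitive binding assay. The panel was screened under reducing conditions of 7.5 mM DTT. Signal was compared with the untreated control.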

In test [11] the target is Serine/threonine-protein kinase PAK 2 (Homo sapiens) (UniProt Q13177). Nature of the test: Binding affinity to human PAK2 at 50 nM by cell-based competition binding assay relative to control in presence of DTT.
Test [12] has as its target T1, NUAK family SNF1-like kinase 2 (Homo sapiens) (UniProt Q9H093).
T1 sequence (whole entry): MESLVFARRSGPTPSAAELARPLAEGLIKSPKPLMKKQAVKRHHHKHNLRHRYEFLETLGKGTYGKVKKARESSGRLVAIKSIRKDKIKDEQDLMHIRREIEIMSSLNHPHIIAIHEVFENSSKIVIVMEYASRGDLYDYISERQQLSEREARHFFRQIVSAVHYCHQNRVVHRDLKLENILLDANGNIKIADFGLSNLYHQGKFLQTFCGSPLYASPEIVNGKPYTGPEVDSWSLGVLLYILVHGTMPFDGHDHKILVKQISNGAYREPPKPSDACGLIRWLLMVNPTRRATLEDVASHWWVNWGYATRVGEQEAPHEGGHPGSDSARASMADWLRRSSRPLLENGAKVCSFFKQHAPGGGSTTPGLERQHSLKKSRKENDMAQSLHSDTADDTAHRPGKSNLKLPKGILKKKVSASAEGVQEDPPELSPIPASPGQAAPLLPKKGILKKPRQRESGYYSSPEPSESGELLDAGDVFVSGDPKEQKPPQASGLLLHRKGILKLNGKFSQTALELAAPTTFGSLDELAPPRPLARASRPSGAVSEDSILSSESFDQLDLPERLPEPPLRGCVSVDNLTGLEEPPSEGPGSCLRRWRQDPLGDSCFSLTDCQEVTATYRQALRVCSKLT
Put plainly: Binding affinity to human SNARK at 50 nM by cell-based competition binding assay relative to control in presence of DTT.

Test [13] has as its target T2, Serine/threonine-protein kinase DCLK1 (Homo sapiens) (UniProt O15075).
T2 sequence (whole entry): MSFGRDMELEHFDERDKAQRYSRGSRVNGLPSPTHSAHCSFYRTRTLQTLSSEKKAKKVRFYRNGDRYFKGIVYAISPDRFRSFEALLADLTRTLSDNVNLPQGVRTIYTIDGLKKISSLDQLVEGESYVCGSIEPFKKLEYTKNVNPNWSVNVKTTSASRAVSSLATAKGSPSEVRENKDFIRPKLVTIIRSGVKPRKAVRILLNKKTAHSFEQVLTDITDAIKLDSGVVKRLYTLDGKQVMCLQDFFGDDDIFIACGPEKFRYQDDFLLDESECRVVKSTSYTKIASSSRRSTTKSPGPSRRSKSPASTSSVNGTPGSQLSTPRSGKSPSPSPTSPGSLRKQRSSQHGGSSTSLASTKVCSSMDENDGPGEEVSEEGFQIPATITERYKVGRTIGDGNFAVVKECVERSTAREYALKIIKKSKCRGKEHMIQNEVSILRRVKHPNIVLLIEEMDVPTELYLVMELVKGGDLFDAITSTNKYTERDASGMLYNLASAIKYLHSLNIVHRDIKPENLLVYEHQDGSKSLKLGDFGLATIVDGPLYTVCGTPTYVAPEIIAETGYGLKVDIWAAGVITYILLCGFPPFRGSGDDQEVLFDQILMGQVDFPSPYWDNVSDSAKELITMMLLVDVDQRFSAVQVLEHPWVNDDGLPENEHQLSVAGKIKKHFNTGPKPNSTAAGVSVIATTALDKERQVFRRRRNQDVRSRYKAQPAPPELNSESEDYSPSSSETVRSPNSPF
Nature of the test: Binding affinity to human DCAMKL1 at 50 nM by cell-based competition binding assay relative to control in presence of DTT. An outline of the steps: as §1

Test [14] deals with Dual specificity tyrosine-phosphorylation-regulated kinase 1B (Homo sapiens) (UniProt Q9Y463). Nature of the test: Binding affinity to human DYRK1B at 50 nM by cell-based competition binding assay relative to control in presence of DTT. A digest of the protocol:
as §1

Test [15] has as its target Dual specificity mitogen-activated protein kinase kinase 2 (Homo sapiens) (UniProt P36507). Put plainly: Binding affinity to human MEK2 at 50 nM by cell-based competition binding assay relative to control in presence of DTT.

Structures are written as SMILES. *1 amine or outer side, *2 acyl side, *3 side chain or, on linkers, in order; H or OH if unused. Where a SMILES comes first, the peptide text is derived from it. Bridges are numbered along the chain shown (N, C = ends). [ ]: non-standard residue; d: D form. The star is where a group is joined. Staurosporine = CO[C@@H]1[C@H](N(C)*)C[C@H]2O[C@]1(C)n1c3ccccc3c3c4c(c5c6ccccc6n2c5c31)C(=O)NC4; Suc = O=C(CCC(=O)[*:2])[*:1]; Dap = NC[C@H](N)C(=O)O; βAla = NCCC(=O)O

Serine/threonine-protein kinase PAK 2 (Homo sapiens), sequence (Q13177 whole entry): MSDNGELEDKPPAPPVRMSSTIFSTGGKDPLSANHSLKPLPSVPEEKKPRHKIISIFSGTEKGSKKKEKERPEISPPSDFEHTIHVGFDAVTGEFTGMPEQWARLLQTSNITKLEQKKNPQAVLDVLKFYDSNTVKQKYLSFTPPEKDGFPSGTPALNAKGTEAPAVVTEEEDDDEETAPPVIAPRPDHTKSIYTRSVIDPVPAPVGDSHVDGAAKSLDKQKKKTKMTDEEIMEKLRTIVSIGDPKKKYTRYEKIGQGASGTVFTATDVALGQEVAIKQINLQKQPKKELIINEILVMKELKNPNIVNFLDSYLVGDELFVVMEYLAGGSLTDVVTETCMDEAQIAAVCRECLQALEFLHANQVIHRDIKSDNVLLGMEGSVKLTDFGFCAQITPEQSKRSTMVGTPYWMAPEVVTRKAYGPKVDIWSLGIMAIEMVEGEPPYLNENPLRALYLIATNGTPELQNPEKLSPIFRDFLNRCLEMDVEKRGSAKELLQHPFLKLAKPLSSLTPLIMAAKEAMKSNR
Mitogen-activated protein kinase 11 (Homo sapiens), sequence (Q15759 whole entry): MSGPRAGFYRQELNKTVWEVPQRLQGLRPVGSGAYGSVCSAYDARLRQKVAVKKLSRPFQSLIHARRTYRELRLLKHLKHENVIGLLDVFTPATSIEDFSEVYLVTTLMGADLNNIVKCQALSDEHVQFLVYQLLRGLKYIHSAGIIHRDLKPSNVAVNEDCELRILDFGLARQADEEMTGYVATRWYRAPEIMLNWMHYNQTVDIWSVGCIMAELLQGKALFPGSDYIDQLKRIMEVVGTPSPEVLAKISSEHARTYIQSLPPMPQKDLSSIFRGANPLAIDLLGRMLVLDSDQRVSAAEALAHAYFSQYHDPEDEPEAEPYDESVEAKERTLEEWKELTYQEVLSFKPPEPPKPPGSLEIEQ
Vascular endothelial growth factor receptor 2 (Homo sapiens), sequence (P35968 whole entry): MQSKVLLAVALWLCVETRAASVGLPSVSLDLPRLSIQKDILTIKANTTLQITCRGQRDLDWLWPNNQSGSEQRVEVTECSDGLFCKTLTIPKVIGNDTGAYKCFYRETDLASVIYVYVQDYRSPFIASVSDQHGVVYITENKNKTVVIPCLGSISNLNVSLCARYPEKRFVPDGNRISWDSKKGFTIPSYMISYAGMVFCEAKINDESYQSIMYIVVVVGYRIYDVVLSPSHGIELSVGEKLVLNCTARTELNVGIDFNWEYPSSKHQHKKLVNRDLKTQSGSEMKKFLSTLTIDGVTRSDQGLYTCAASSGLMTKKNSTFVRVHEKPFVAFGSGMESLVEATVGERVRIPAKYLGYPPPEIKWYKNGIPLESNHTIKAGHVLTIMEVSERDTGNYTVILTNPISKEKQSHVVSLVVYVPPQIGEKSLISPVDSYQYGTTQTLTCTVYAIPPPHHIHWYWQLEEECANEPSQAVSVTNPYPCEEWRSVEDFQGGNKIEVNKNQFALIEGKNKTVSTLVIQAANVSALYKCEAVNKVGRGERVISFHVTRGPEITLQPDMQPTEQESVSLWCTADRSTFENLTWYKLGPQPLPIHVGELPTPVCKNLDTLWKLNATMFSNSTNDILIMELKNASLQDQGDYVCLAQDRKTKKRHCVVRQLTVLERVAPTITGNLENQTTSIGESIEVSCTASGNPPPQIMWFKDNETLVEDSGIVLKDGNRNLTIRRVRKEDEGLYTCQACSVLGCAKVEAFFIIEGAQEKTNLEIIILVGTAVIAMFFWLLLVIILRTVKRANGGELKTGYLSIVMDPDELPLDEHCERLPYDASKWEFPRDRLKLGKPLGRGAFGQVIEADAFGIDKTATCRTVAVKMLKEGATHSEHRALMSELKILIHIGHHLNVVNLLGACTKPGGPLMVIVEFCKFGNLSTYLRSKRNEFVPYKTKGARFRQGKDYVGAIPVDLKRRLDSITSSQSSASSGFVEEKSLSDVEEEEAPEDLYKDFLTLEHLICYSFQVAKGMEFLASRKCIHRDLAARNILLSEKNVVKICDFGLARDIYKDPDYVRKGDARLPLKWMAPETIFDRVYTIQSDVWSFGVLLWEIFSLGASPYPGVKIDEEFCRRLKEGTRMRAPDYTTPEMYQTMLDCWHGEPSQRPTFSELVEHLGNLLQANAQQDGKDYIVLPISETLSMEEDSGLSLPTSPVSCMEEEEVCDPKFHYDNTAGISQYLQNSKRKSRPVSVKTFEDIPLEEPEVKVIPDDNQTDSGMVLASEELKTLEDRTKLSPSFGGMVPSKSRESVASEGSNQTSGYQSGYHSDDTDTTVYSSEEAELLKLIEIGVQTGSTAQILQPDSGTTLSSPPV
Dual specificity mitogen-activated protein kinase kinase 1 (Homo sapiens), sequence (Q02750 whole entry): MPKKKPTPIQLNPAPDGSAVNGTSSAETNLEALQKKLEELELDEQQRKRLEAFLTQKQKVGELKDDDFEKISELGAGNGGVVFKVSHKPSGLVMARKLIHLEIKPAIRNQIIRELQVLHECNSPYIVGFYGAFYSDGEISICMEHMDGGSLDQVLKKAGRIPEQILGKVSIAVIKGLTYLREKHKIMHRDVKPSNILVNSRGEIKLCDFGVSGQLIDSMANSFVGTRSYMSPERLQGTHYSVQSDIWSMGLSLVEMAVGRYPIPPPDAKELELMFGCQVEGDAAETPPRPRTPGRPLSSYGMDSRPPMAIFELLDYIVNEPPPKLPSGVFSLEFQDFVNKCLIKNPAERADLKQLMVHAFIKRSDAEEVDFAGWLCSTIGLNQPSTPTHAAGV
Epidermal growth factor receptor (Homo sapiens), sequence (P00533 whole entry): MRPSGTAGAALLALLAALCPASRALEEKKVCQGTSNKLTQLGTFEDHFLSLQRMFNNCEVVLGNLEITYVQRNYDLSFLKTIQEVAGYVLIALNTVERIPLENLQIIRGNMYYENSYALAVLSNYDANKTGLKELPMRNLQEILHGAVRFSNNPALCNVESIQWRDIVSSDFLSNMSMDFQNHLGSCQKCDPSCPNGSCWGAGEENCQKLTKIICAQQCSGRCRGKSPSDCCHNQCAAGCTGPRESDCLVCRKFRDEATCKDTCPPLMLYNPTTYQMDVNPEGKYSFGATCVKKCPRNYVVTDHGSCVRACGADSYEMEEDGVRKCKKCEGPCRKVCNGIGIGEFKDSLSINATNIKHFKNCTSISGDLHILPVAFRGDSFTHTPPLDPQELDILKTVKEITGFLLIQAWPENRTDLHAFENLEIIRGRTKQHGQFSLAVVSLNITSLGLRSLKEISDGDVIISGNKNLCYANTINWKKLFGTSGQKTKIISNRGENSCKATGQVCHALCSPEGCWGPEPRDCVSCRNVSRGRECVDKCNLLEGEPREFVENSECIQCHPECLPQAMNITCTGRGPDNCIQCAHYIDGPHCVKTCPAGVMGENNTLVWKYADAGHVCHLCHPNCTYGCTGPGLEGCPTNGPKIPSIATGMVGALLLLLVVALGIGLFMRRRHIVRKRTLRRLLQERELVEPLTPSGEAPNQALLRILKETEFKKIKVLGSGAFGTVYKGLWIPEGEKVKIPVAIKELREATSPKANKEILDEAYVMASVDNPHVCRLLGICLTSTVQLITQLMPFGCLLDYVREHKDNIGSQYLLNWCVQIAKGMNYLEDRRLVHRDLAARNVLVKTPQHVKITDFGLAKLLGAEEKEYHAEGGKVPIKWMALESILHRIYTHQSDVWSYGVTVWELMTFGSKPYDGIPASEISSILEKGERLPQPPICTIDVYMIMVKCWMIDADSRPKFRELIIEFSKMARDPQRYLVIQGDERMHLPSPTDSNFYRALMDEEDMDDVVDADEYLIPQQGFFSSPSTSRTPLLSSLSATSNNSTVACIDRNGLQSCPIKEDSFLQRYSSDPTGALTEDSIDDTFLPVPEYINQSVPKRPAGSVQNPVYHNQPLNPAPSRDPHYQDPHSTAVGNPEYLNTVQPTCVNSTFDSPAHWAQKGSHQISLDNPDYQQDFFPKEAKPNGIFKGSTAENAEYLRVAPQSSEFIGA
MAP/microtubule affinity-regulating kinase 3 (Homo sapiens), sequence (P27448 whole entry, looked up): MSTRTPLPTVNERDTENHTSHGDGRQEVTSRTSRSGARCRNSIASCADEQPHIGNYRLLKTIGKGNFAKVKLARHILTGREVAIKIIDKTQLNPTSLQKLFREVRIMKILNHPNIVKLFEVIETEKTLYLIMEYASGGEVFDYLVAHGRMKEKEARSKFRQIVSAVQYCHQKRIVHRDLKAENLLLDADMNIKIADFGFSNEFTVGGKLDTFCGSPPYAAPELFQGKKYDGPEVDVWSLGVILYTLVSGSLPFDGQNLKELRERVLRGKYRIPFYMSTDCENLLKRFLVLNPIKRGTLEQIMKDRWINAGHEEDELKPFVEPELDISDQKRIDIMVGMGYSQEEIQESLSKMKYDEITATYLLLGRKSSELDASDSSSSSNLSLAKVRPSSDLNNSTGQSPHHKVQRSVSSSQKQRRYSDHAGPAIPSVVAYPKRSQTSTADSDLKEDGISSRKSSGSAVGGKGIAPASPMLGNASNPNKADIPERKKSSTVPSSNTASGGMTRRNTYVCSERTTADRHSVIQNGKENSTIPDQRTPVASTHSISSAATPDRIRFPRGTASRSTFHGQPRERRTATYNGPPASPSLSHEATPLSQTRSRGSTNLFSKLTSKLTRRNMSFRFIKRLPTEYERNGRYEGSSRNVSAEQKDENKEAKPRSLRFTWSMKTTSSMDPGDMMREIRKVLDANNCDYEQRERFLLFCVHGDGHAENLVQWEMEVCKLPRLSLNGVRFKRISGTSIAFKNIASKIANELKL
Dual specificity mitogen-activated protein kinase kinase 2 (Homo sapiens), sequence (P36507 whole entry): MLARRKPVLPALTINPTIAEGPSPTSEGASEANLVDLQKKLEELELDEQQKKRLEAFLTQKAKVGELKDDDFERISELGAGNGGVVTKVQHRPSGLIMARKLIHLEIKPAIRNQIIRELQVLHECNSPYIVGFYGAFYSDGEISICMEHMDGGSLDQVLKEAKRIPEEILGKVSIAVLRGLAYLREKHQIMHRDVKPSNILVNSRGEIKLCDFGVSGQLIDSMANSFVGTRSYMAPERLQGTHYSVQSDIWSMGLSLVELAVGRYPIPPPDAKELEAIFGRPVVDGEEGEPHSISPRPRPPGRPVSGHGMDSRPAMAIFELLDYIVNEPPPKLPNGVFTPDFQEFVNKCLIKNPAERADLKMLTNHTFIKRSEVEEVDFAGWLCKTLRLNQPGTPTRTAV

Consider `CO[C@@H]1[C@H](N(C)C(=O)CCC(=O)NCCC(=O)NCCC(=O)NCCC(N)=O)C[C@H]2O[C@]1(C)n1c3ccccc3c3c4c(c5c6ccccc6n2c5c31)C(=O)NC4`, for which the Activity came to 80% in [1], 8% in test [2], 36% in [3] and 100% in test [4].

As to `CO[C@@H]1[C@H](N(C)C(=O)CCC(=O)NCCC(=O)NCCC(=O)NCCC(=O)NCCC(=O)NCCC(=O)NCCC(=O)NCCC(=O)N[C@H]2CSSC[C@@H](C(=O)NCC(N)=O)NC(=O)CNC(=O)[C@H](Cc3ccccc3)NC(=O)[C@H](C(C)C)NC(=O)[C@H](CCCNC(=N)N)NC(=O)[C@H](Cc3ccccc3)NC(=O)[C@H](C(C)C)NC2=O)C[C@H]2O[C@]1(C)n1c3ccccc3c3c4c(c5c6ccccc6n2c5c31)C(=O)NC4` ({Staurosporine-Suc-βAla-βAla-βAla-βAla-βAla-βAla-βAla}-CVFRVFGCG-NH2; disulfide 1-8), the Activity is 96% in test [5]; 18% in [6]; 78% in test [7]; 100% in [8]; 36% in test [9]; 100% in [10].

For `CO[C@@H]1[C@H](N(C)C(=O)CCC(=O)NCCC(=O)NCCC(=O)NCCC(=O)NCCC(=O)NCCC(=O)NCCC(=O)NCCC(=O)N[C@H]2CNC(=O)C[C@@H](C(N)=O)NC(=O)CNC(=O)[C@H](Cc3ccccc3)NC(=O)[C@H](C(C)C)NC(=O)[C@H](CCCNC(=N)N)NC(=O)[C@H](Cc3ccccc3)NC(=O)[C@H](C(C)C)NC2=O)C[C@H]2O[C@]1(C)n1c3ccccc3c3c4c(c5c6ccccc6n2c5c31)C(=O)NC4` ({Staurosporine-Suc-βAla-βAla-βAla-βAla-βAla-βAla-βAla}-[Dap]VFRVFGD-NH2; lactam 1-8), the Activity in [11] was 72%; in [12], 1.8%; in test [13], 95%; in test [14], 79%; in test [15], 87%.
